Assays:
[1] = target: T1, Glucocorticoid receptor (Homo sapiens) (UniProt P04150); assay: Transrepression activity at glucocorticoid receptor in human fibroblasts assessed as inhibition of IL-1-induced IL-6 production at 2 uM after 18 to 24 hrs relative to dexomethasone
T1 sequence (whole entry): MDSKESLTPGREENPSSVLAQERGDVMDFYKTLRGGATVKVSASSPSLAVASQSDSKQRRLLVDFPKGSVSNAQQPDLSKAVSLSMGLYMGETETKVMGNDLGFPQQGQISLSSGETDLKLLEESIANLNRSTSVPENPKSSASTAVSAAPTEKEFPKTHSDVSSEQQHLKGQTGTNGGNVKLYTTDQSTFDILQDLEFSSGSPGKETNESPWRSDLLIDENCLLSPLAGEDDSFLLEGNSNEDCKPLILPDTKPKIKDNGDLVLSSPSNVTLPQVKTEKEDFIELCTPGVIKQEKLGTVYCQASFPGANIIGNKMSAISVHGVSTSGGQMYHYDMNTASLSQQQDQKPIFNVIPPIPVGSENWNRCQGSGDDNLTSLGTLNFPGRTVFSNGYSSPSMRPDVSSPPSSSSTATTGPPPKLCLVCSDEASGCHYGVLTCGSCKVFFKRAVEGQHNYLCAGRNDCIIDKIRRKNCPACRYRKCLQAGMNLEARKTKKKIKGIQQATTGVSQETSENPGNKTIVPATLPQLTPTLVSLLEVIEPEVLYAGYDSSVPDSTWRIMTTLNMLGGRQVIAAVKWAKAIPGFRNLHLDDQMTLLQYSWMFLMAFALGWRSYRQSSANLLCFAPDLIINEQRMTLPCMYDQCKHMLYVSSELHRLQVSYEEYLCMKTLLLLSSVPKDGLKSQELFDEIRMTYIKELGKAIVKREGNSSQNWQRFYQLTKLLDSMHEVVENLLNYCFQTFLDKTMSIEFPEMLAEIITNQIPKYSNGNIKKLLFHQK
How it was run: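 Human foreskin fibroblasts grown in Iscove's medium with 10% charcoal/dextran-treated FBS, plated at 20000/well two days before. Medium replaced, then compound (0.4% DMSO final) and recombinant human IL-1 (1 ng/mL final) added. 18–24 h at 37 °C; IL-6 in medium quantified by electrochemiluminescence, DELFIA or ELISA. IC50 by four-parameter fit of duplicate 11-point curves. Efficacy relative to dexamethasone (100%); top concentration 2 μM.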

Progesterone receptor = target: T2, Progesterone receptor (Homo sapiens, UniProt P06401); assay: Competitive binding affinity to progesterone receptor (unknown origin) expressed in baculovirus-infected cell system after 1 hr by fluorescence polarization assay in presence of tetramethylrhodamine-labeled RU-486
T2 sequence (P06401 whole entry): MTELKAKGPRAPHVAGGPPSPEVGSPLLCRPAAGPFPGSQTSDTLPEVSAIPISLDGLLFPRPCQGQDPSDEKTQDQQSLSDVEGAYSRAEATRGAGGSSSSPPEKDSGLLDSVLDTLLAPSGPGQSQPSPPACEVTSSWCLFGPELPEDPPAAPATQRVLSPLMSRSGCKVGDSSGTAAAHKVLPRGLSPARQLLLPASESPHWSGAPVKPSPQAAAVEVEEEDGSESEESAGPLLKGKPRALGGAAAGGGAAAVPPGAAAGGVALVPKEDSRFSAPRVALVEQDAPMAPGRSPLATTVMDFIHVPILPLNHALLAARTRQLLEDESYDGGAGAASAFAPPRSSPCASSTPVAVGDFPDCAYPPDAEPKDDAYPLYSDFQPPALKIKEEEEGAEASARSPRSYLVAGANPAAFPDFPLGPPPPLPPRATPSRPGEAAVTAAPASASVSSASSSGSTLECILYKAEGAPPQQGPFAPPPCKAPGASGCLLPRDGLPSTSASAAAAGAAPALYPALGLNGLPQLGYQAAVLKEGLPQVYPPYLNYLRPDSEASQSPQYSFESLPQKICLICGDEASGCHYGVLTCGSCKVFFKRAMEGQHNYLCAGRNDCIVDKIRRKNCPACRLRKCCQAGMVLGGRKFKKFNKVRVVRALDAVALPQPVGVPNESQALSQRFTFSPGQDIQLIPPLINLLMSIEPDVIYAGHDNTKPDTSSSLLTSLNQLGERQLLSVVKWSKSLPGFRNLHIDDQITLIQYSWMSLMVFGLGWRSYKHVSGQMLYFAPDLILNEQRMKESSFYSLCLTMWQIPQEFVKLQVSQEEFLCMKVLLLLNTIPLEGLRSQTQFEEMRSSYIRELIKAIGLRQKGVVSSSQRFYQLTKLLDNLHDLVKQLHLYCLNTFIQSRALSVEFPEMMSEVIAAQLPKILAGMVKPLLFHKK
How it was run: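 PR from lysate of insect cells infected with receptor baculovirus alone, diluted 13-fold. Probe 5 nM tetramethylrhodamine-labeled RU-486 in pH 7.4 TES/KCl/molybdate buffer with 1% DMSO. 1 h at room temperature in the dark, then fluorescence polarization (ex 550/em 580 nm). Background set with 2 μM RU-486. IC50 from duplicate 11-point curves, four-parameter logistic fit, mean of at least two determinations.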

| Compound | Emax [1] [%] | IC50 (Progesterone receptor) [nM] |
| --- | --- | --- |
| Cc1ccc(F)cc1C(C)(C)CC(O)(Cc1cc2nnccc2[nH]1)C(F)(F)F (racemic) | 85 | > 2000 |
| CC(C)(CC(O)(Cc1cc2ncncc2[nH]1)C(F)(F)F)c1ccc(F)cc1O (racemic) | 86 | 880 |
| CC(C)(CC(O)(Cc1cc2ncncc2[nH]1)C(F)(F)F)c1cc(Cl)cc2c1OCC2 (racemic) | 87 | 1700 |
| Cc1ccc(F)cc1C(C)(C)C[C@@](O)(Cc1cc2ncncc2[nH]1)C(F)(F)F | 72 | > 2000 |
| Cc1ccc(F)cc1C(C)(C)CC(O)(Cc1cc2cc(-c3ccccc3)nnc2[nH]1)C(F)(F)F (racemic) |  | > 2000 |
| Cc1ccc(F)cc1C(C)(C)C[C@@](O)(Cc1cc2nnccc2[nH]1)C(F)(F)F | 86 | > 2000 |
| Cc1ccc(F)cc1C(C)(C)CC(O)(Cc1cc2nc(-c3ccccc3)ncc2[nH]1)C(F)(F)F (racemic) | 93 | > 2000 |
| Cc1ccc(F)cc1C(C)(C)CC(O)(Cc1cc2nc(N3CCS(=O)(=O)CC3)ncc2[nH]1)C(F)(F)F (racemic) | 84 | > 2000 |
| Cc1ccc(F)cc1C(C)(C)CC(O)(Cc1cc2nc(-c3cccnc3)ncc2[nH]1)C(F)(F)F (racemic) | 92 | > 2000 |
| Cc1ccc(F)cc1C(C)(C)CC(O)(Cc1cc2ncncc2[nH]1)C(F)(F)F (racemic) | 74 | > 2000 |

Reference: ChEMBL document CHEMBL3124926, “Identification of highly efficacious glucocorticoid receptor agonists with a potential for reduced clinical bone side effects” (J Med Chem, 2014)
